Data from ChEMBL document CHEMBL3817728, “Synthesis, Evaluation, and Mechanism Study of Novel Indole-Chalcone Derivatives Exerting Effective Antitumor Activity Through Microtubule Destabilization in Vitro and in Vivo” (J Med Chem, 2016).
Active and inactive are the calls of the source. No cut-off for these calls is given here.

Tests used:
[1] = Metabolic stability in Sprague-Dawley rat liver microsomes assessed as compound remaining at 60 mins in presence of NADPH regenerating system by HPLC method; format: ADME; settings: read-out: Stability
Outline: (§1)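 Test compound incubated with rat liver microsomes at 37 ℃ in buffer containing an NADPH regenerating system for the stated time. Remaining parent compound was quantified by HPLC.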

A549 [2] = test: Disruption of mitochondrial membrane potential in human A549 cells at 1 to 10 nM after 24 hrs by JC1/Hoechst 33342 staining-based laser scanning confocal microscopy; format: functional, cell-based
Outline: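 After 24 h compound treatment, A549 cells were incubated with JC-1 for 30 min and visualized by laser scanning confocal microscopy.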

A549 [3] = test: Cell cycle arrest in human A549 cells assessed as accumulation at sub-G1 phase at 3 to 10 nM after 24 to 72 hrs by propidium iodide staining-based flow cytometric analysis; format: functional
Outline: (§2)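 A549 cells exposed to compound for 24, 48 or 72 h, then trypsinized and harvested. DNA stained with propidium iodide and analyzed by flow cytometry. Percentage of cells in each cell-cycle phase was quantified from the DNA histograms, with sub-G1 taken as the hypodiploid peak. Performed at least three times; representative experiments shown.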

A549 [4] = test: Cell cycle arrest in human A549 cells assessed as decrease in cell level at G1 phase at 1 to 10 nM after 24 to 48 hrs by propidium iodide staining-based flow cytometric analysis; format: functional; outline: as §2
[5] = Selectivity ratio of IC50 for human MCF10A cells to IC50 for human A549 cells; format: ADME, cell-based; settings: MCF10A cells versus A549 cells, read-out: Ratio IC50
Outline: (§3)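 Selectivity ratio = IC50 in normal cells / IC50 in A549; IC50 values mean ± SE from dose-response curves of at least three independent experiments. HUVECs kept quiescent in endothelial cell medium with 0.5% fetal calf serum, no growth factor.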

A549 [6] = test: Disruption of mitochondrial membrane potential in human A549 cells assessed as green fluorescence intensity at 3 nM after 24 hrs by JC1 staining-based flow cytometric method (reference value: 0.02%); format: functional
A549 [7] = test: Induction of apoptosis in human A549 cells assessed as late apoptotic cells at 1 nM after 24 hrs by annexin V-FITC/propidium iodide staining-based flow cytometric method (reference value: 0.01%); format: functional
A549 [8] = test: Induction of apoptosis in human A549 cells assessed as viable cells at 3 nM after 48 hrs by annexin V-FITC/propidium iodide staining-based flow cytometric method (reference value: 98.1%); format: functional; settings: A549, 48 h, read-out: Activity
Outline: (§4)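 A549 cells exposed 24 h or 48 h at indicated concentrations, then trypsinized, harvested and stained with Annexin V-FITC and PI; flow cytometry quadrants scored as necrotic (upper left), late apoptotic (upper right), live (bottom left) and early apoptotic (bottom right). Five independent experiments, representative shown.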

A549 [9] = test: Induction of apoptosis in human A549 cells assessed as viable cells at 10 nM after 48 hrs by annexin V-FITC/propidium iodide staining-based flow cytometric method (reference value: 98.1%); format: functional; settings: A549, 48 h, read-out: Activity; outline: as §4
A549 [10] = test: Induction of apoptosis in human A549 cells assessed as late apoptotic cells at 10 nM after 48 hrs by annexin V-FITC/propidium iodide staining-based flow cytometric method (reference value: 0.01%); format: functional
[11] = Metabolic stability in Sprague-Dawley rat liver microsomes assessed as compound remaining at 120 mins in presence of NADPH regenerating system by HPLC method; format: ADME; settings: read-out: Stability
Outline: (§5)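 Rat liver microsomes incubated with compound at 37 ℃ for indicated times in buffer containing NADPH regenerating system; residual parent determined by HPLC.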

A549 [12] = test: Disruption of mitochondrial membrane potential in human A549 cells assessed as red fluorescence intensity at 1 nM after 24 hrs by JC1 staining-based flow cytometric method (reference value: 99.2%); format: functional
[13] = Cytotoxicity against human MCF7/DX cells assessed as growth inhibition after 48 hrs by MTT assay; format: functional, cell-based
Outline: (§6)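 Drug-resistant lines were tested by a 48 h MTT viability assay. IC50 was derived from dose-response curves and reported as mean ± SE of at least three independent experiments.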

[14] = Metabolic stability in Sprague-Dawley rat liver microsomes assessed as compound remaining at 90 mins in presence of NADPH regenerating system by HPLC method; format: ADME; settings: read-out: Stability; outline: as §1
A549 [15] = test: Induction of apoptosis in human A549 cells assessed as early apoptotic cells at 10 nM after 48 hrs by annexin V-FITC/propidium iodide staining-based flow cytometric method (reference value: 1.95%); format: functional
A549 [16] = test: Disruption of microtubule network in human A549 cells assessed as multinucleation at 10 nM after 24 hrs by Hoechst 33342 staining-based laser scanning confocal microscopic analysis; format: cell-based
Outline: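 A549 cells plated in confocal dishes and incubated with compound for 24 h. Cells were then fixed and stained, and microtubule and spindle organization was imaged by laser confocal microscopy. Experiments done five times; representative results shown.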

[17] = Selectivity ratio of IC50 for quiescent HUVEC to IC50 for human A549 cells; format: ADME, cell-based; settings: quiescent HUVEC versus A549 cells, read-out: Ratio IC50; outline: as §3
A549 [18] = test: Disruption of mitochondrial membrane potential in human A549 cells assessed as green fluorescence intensity at 1 nM after 24 hrs by JC1 staining-based flow cytometric method (reference value: 0.02%); format: functional
[19] = Metabolic stability in Sprague-Dawley rat liver microsomes assessed as compound remaining at 180 mins in presence of NADPH regenerating system by HPLC method; format: ADME; settings: read-out: Stability; outline: as §5
A549 [20] = test: Disruption of mitochondrial membrane potential in human A549 cells assessed as red fluorescence intensity at 10 nM after 24 hrs by JC1 staining-based flow cytometric method (reference value: 99.2%); format: functional
[21] = Cytotoxicity against human A2780/TAX cells assessed as growth inhibition after 48 hrs by MTT assay; format: functional, cell-based; outline: as §6
A549 [22] = test: Induction of apoptosis in human A549 cells assessed as necrotic cells at 1 nM after 24 hrs by annexin V-FITC/propidium iodide staining-based flow cytometric method (reference value: 0.03%); format: functional
A549 [23] = test: Induction of apoptosis in human A549 cells assessed as late apoptotic cells at 3 nM after 48 hrs by annexin V-FITC/propidium iodide staining-based flow cytometric method (reference value: 0.01%); format: functional
Tubulin (Sus scrofa) = Tubulin (Sus scrofa) (UniProt P02554+P02550); test: Inhibition of [3H]-colchicine binding to porcine brain tubulin at 5 uM relative to control
Tubulin (Sus scrofa), sequence (P02550 whole entry, looked up): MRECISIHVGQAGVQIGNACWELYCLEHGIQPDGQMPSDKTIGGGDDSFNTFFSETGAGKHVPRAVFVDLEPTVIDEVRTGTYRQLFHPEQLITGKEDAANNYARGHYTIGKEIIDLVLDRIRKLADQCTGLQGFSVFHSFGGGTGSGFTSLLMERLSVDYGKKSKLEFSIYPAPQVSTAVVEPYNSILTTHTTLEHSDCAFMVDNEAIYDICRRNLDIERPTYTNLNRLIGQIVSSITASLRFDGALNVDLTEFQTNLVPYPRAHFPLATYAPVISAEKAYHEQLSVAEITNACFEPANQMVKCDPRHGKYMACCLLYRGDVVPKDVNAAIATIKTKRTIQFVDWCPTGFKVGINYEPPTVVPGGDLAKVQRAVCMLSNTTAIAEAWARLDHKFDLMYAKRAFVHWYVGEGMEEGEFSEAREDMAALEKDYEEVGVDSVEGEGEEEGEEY
Tubulin (Sus scrofa), sequence (P02554 whole entry, looked up): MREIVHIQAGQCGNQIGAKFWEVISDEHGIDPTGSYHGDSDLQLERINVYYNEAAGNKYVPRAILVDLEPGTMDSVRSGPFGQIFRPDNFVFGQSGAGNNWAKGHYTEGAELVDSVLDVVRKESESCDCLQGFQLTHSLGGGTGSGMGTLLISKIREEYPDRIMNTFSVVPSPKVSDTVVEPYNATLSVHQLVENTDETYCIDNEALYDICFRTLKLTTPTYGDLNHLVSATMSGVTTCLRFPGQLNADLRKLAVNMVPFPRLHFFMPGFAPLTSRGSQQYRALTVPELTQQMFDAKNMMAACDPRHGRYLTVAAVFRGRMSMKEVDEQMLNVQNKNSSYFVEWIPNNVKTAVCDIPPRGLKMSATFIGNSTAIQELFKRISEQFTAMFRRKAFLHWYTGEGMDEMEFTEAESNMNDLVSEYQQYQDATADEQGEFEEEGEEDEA
Outline: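 Competition with [3H]colchicine at 5 μM; test agents at 5 or 1 μM. Mean ± SD of at least three independent experiments.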

A549 [24] = test: Induction of apoptosis in human A549 cells assessed as early apoptotic cells at 1 nM after 48 hrs by annexin V-FITC/propidium iodide staining-based flow cytometric method (reference value: 1.95%); format: functional
[25] = Cytotoxicity against human Bel7402 cells assessed as cell viability after 48 hrs by MTT assay; format: functional, cell-based; settings: Bel-7402, 48 h
Outline: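 Cancer cell lines treated with compound for 48 h, and viability read by MTT assay. IC50 given as mean ± SD from at least three independent experiments.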

[26] = Half life in Sprague-Dawley rat liver microsomes in presence of NADPH regenerating system by HPLC method; format: ADME
Outline: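 Compound incubated with rat liver microsomes at 37 °C in buffer containing an NADPH regenerating system, sampled over time up to 3 h. Remaining parent compound was measured by HPLC and half-life derived.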

SMILES: COc1ccc2c(/C=C(\C)C(=O)c3cc(OC)c(OC)c(OC)c3)c[nH]c2c1
- remaining at 1 h [1]: 80.5%
- Activity (A549 [2]): Active
- Activity (A549 [3]): Active
- Activity (A549 [4]): Active
- selectivity ratio [5]: 891
- Activity (A549 [6]): 43.8%
- Activity (A549 [7]): 2.12%
- viability at 0.003 µM (A549 [8]): 33.9%
- viability at 0.01 µM (A549 [9]): 15.6%
- Activity (A549 [10]): 70.2%
- remaining at 2 h [11]: 66.3%
- Activity (A549 [12]): 97.2%
- IC50 [13]: 9 nM
- remaining at 1.5 h [14]: 73.7%
- Activity (A549 [15]): 8.41%
- Activity (A549 [16]): Active
- selectivity ratio [17]: 54.3
- Activity (A549 [18]): 1.78%
- remaining at 3 h [19]: 42.4%
- Activity (A549 [20]): 40.7%
- IC50 [21]: 124 nM
- Activity (A549 [22]): 1.45%
- Activity (A549 [23]): 33.4%
- inhibition (Tubulin (Sus scrofa)): 96%
- Activity (A549 [24]): 18.9%
- IC50 [25]: 9 nM
- half-life [26]: 2.62 h
